In series [1] the test system is Rattus norvegicus. The experiment in a line: AUC (0-inf) in rat assessed as radioactivity at 10 mg/kg, iv. Details: time infinity, dose 10 mg/kg, route intravenous. Conditions: in vivo. The format is ADME, organism-based, Plasma. Put shortly: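 [14C]CS-023 with unlabeled drug in saline, 10 mg/kg single i.v. bolus (rats via tail vein, 4.58 MBq/kg; monkeys via cephalic vein, 3 MBq/kg). Blood drawn with heparin (rat jugular, monkey femoral vein) at set times. Plasma centrifuged at 4°C, and total radioactivity counted by liquid scintillation with tissue solubilizer. Quantitation limit was twice background.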

Series [2] concerns Rattus norvegicus. Briefly: Urinary excretion ratio in rat assessed as radioactivity at 10 mg/kg, iv after 7 days. The format is ADME, organism-based, Urine. Details: dose 10 mg/kg, route intravenous. Particulars: in vivo, 168 h. Put shortly:
(§1)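 Rats were dosed i.v. via the tail vein with [14C]CS-023 at 10 mg/kg (4.58 MBq/kg) in saline, then kept in individual metabolic cages for separate urine and feces collection over 7 days. Samples up to 24 h were collected at around 4°C into 0.5 M MOPS pH 6.0, and feces were homogenized. Radioactivity was measured by liquid scintillation counting. Parent drug and metabolite were apportioned by silica TLC (3% NaCl:acetonitrile 2:1) with imaging-plate analysis. n=4.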

The test system of series [3] is Rattus norvegicus. Briefly: Fecal excretion ratio in rat assessed as radioactivity at 10 mg/kg, iv after 7 days. Conditions: in vivo, 168 h. The format is ADME, organism-based. Also on record: dose 10 mg/kg, route intravenous. Put shortly:
as §1

The subject of series [4] is Rattus norvegicus. Briefly: Biliary excretion in bile duct cannulated rat assessed as radioactivity at 10 mg/kg, iv after 48 h. Format: ADME, organism-based. Conditions: in vivo. Details: dose 10 mg/kg, route intravenous. Put shortly:
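Rats had bile-duct cannulation by laparotomy under diethyl ether and were housed in Bollman cages. They were then dosed i.v. with [14C]CS-023 at 10 mg/kg in saline. Bile was collected on ice over set intervals, and radioactivity was measured by liquid scintillation counting.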

For series [5], the system named is Macaca fascicularis. The experiment in a line: AUC (0-inf) in monkey assessed as radioactivity at 10 mg/kg, iv. Particulars: cynomolgus monkey, in vivo.
Series [6] deals with Macaca fascicularis. Briefly: Fecal excretion ratio in monkey assessed as radioactivity at 10 mg/kg, iv after 7 days. Particulars: cynomolgus monkey, in vivo, 168 h.
Series [7] deals with Macaca fascicularis. Briefly: Urinary excretion ratio in monkey assessed as radioactivity at 10 mg/kg, iv after 7 days. Particulars: cynomolgus monkey, in vivo, 168 h.

Data on one compound can be found in ChEMBL document CHEMBL1142153, “Pharmacokinetics and disposition of CS-023 (RO4908463), a novel parenteral carbapenem, in animals” (Antimicrob Agents Chemother, 2007).

Each structure is given as a SMILES string.

In the case of `C[C@@H](O)[C@H]1C(=O)N2[C@@H]1[C@@H](C)C(S[C@H]1C[C@@H](C(=O)N3CC[C@H](NC(=O)CNC(=N)N)C3)N(C)C1)=[14C]2C(=O)O`, the results for the AUC in the series with Rattus norvegicus [1] and in the series on Macaca fascicularis [5] were 26800 ng·h/mL and 87400 ng·h/mL, respectively. Further, the Activity was found to be 87.1% in the series with Rattus norvegicus [2]; 12.5% with Rattus norvegicus [3]; 0.54% in the series with Rattus norvegicus [4]; 7.5% in the series on Macaca fascicularis [6]; 88% in the series with Macaca fascicularis [7].
